# Results reported in ChEMBL document CHEMBL1131140, “Synthesis and antimalarial activities of fluoroalkyl derivatives of dihydroartemisinin” (J Med Chem, 1998).
# Tested on: Plasmodium falciparum
# Assay: In vitro antimalarial activity for Plasmodium falciparum W-2
# Assay type: functional, organism-based
# Summary of the method: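 P. falciparum W-2 cultured in A+ human erythrocytes, RPMI with 10% A+ human serum, 25 mM HEPES, 25 mM NaHCO3, 37 °C, 10% O2/6% CO2/84% N2. Assay at 0.5% parasitemia, 1.5% hematocrit; 2-fold dilutions (methanol stocks), final 1.6–200 nM in triplicate; [3H]hypoxanthine uptake over 42 h; IC50 by nonlinear regression of log dose–response; mean of ≥3 experiments.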
row,Compound,IC50 [nM]
1,"C[C@@H]1CC[C@H]2[C@@H](C)C(OCC(F)(F)C(F)(F)C(F)(F)F)O[C@@H]3OC4(C)CC[C@@H]1[C@]32OO4 (single isomer, unassigned)",36
2,"COC1O[C@@H]2OC3(C)CC[C@H]4[C@H](C)CC[C@@H]([C@H]1C)[C@@]24OO3 (single isomer, unassigned)",7.5
3,"CCOC(=O)C(OC1O[C@@H]2OC3(C)CC[C@H]4[C@H](C)CC[C@@H]([C@H]1C)[C@@]24OO3)C(F)(F)F (single isomer, unassigned)",61
4,"C[C@H]1C(OCC(F)(F)F)O[C@@H]2OC3(C)CC[C@H]4[C@H](C)CCC1[C@@]24OO3 (single isomer, unassigned)",31
5,"C[C@@H]1CC[C@H]2[C@@H](C)C(OC(c3ccccc3)(C(F)(F)F)C(F)(F)F)O[C@@H]3OC4(C)CC[C@@H]1[C@]32OO4 (single isomer, unassigned)",38
6,"C[C@@H]1CC[C@H]2[C@@H](C)C(OC(C(F)(F)F)C(F)(F)F)O[C@@H]3OC4(C)CC[C@@H]1[C@]32OO4 (single isomer, unassigned)",34
7,"C[C@@H]1CC[C@H]2[C@@H](C)C(OCC(F)(F)C(F)(F)F)O[C@@H]3OC4(C)CC[C@@H]1[C@]32OO4 (single isomer, unassigned)",27
8,"C[C@@H]1CC[C@H]2[C@@H](C)C(OCC(F)(F)C(F)C(F)(F)F)O[C@@H]3OC4(C)CC[C@@H]1[C@]32OO4 (single isomer, unassigned)",34
9,"C[C@@H]1CC[C@H]2[C@@H](C)C(OC(c3ccccc3)C(F)(F)F)O[C@@H]3OC4(C)CC[C@@H]1[C@]32OO4 (single isomer, unassigned)",66
10,"CC(OC1O[C@@H]2OC3(C)CC[C@H]4[C@H](C)CC[C@@H]([C@H]1C)[C@@]24OO3)C(F)(F)F (single isomer, unassigned)",35
11,"C[C@@H]1CC[C@H]2[C@@H](C)[C@](O)(C(F)(F)F)O[C@@H]3OC4(C)CC[C@@H]1[C@]32OO4 (single isomer, unassigned)",2.6
12,CO[C@H]1O[C@@H]2O[C@@]3(C)CC[C@H]4[C@H](C)CC[C@@H]([C@H]1C)[C@@]24OO3 [ARTEMETHER],5.4
